Assay results taken from ChEMBL document CHEMBL4007402 (J Med Chem, 2017).

How the values were obtained:
[1] = Growth inhibition of mouse BAF3 cells after 72 hrs by CellTiter-Glo or CCK-8 assay; type: cell-based
Method in brief: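 Isogenic murine BaF3 cells transformed with TEL-fused kinases, whose proliferation depends on the fused kinase, were used. Parental BaF3 cells served as the general selectivity counter-screen. The anti-proliferative read-out was reported as GI50.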

[2] = molecular target: T1, Cytoplasmic tyrosine-protein kinase BMX (Homo sapiens) (UniProt P51813)
T1 sequence (whole entry): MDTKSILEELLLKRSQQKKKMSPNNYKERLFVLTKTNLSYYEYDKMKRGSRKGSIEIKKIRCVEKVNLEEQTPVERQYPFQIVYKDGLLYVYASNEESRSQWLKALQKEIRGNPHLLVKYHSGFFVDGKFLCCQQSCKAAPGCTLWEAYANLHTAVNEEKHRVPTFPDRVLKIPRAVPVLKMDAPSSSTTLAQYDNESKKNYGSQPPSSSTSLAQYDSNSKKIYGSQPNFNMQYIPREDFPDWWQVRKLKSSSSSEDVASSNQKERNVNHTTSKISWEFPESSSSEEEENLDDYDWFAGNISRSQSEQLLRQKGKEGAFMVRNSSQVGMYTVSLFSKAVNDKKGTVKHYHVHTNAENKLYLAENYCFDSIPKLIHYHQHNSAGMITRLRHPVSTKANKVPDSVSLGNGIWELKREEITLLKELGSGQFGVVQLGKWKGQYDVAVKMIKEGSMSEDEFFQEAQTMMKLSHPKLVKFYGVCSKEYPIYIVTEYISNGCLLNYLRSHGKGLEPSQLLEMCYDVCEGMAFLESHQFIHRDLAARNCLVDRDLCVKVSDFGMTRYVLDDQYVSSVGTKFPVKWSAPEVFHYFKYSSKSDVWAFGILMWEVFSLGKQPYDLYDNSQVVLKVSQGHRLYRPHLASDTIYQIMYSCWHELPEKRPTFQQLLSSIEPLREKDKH

GI50 [2]	SMILES	GI50 at 72 h [1]
0.69 µM	C=CC(=O)Nc1cc(Nc2ncc3c(n2)N(C)C(=O)N(c2cc(NC(=O)c4cc(OC)cc(OC)c4)ccc2C)C3)ccc1C	> 10 µM
2.28 µM	C=CC(=O)Nc1cc(Nc2ncc3c(n2)N(C)C(=O)N(c2cc(NC(=O)[C@H]4CC[C@H](C)CC4)ccc2C)C3)ccc1C	8.81 µM
5.9 µM	C=CC(=O)Nc1cc(Nc2ncc3c(n2)N(C)C(=O)N(c2cc(NC(=O)[C@H]4CC[C@H](C(F)(F)F)CC4)ccc2C)C3)ccc1C	> 10 µM
> 10 µM	C=CC(=O)Nc1cc(Nc2ncc3c(n2)N(C)C(=O)N(c2cc(NC(=O)[C@@H](N)Cc4cc5ccccc5[nH]4)ccc2C)C3)ccc1C	> 10 µM
8.35 µM	C=CC(=O)Nc1cc(Nc2ncc3c(n2)N(C)C(=O)N(c2cc(NC(=O)[C@@H](N)CCC(=O)OC(C)(C)C)ccc2C)C3)ccc1C	> 10 µM
1.07 µM	C=CC(=O)Nc1cc(Nc2ncc3c(n2)N(C)C(=O)N(c2cc(NC(=O)c4ccc(OC)cc4)ccc2C)C3)ccc1C	> 10 µM
5.93 µM	C=CC(=O)Nc1cc(Nc2ncc3c(n2)N(C)C(=O)N(c2cc(NC(=O)c4cc(OC)c(OC)c(OC)c4)ccc2C)C3)ccc1C	> 10 µM
2.74 µM	C=CC(=O)Nc1cc(Nc2ncc3c(n2)N(C)C(=O)N(c2cc(NC(=O)c4ccc(OC)cc4OC)ccc2C)C3)ccc1C	> 10 µM
0.67 µM	C=CC(=O)Nc1cc(Nc2ncc(C(=O)Nc3cc(NC(=O)c4ccccc4OC)ccc3C)c(NC)n2)ccc1C	> 10 µM
0.13 µM	C=CC(=O)Nc1cc(Nc2ncc3c(n2)N(C)C(=O)N(c2cc(NC(=O)[C@@H](N)CC(C)C)ccc2C)C3)ccc1C	> 10 µM
0.031 µM	C=CC(=O)Nc1cc(Nc2ncc3c(n2)N(C)C(=O)N(c2cc(NC(=O)c4cc(C)ccc4F)ccc2C)C3)ccc1C	> 10 µM
2.78 µM	C=CC(=O)Nc1cc(Nc2ncc3c(n2)N(C)C(=O)N(c2cc(NC(=O)c4c(C)cccc4F)ccc2C)C3)ccc1C	> 10 µM
0.24 µM	C=CC(=O)Nc1cc(Nc2ncc3c(n2)N(C)C(=O)N(c2cc(NC(=O)c4ccc(OC)c(OC)c4)ccc2C)C3)ccc1C	8.13 µM
0.23 µM	C=CC(=O)Nc1cc(Nc2ncc3c(n2)N(C)C(=O)N(c2cc(NC(=O)c4ccc5c(c4)OCO5)ccc2C)C3)ccc1C	> 10 µM

More lines, now with the values behind:

SMILES	GI50 [2]	GI50 at 72 h [1]
C=CC(=O)Nc1cc(Nc2ncc(C(=O)Nc3cc(C(=O)Nc4cc(OC)c(OC)c(OC)c4)ccc3C)c(NC)n2)ccc1C	0.098 µM	> 10 µM
C=CC(=O)Nc1cc(Nc2ncc3c(n2)N(C)C(=O)N(c2cc(NC(=O)c4cc(OC)ccc4OC)ccc2C)C3)ccc1C	3 µM	> 10 µM
C=CC(=O)Nc1cc(Nc2ncc(C(=O)Nc3cc(NC(=O)c4ccc(OC)cc4)ccc3C)c(NC)n2)ccc1C	1.1 µM	> 10 µM
C=CC(=O)Nc1cc(Nc2ncc3c(n2)N(C)C(=O)N(c2cc(NC(=O)c4ccc(N(C)C)cc4)ccc2C)C3)ccc1C	1.03 µM	> 10 µM
C=CC(=O)Nc1cc(Nc2ncc3c(n2)N(C)C(=O)N(c2cc(NC(=O)c4ccccc4OC)ccc2C)C3)ccc1C	3.01 µM	> 10 µM
C=CC(=O)Nc1cc(Nc2ncc3c(n2)N(C)C(=O)N(c2cc(NC(=O)c4ccc(C)c(C(F)(F)F)c4)ccc2C)C3)ccc1C	1.24 µM	> 10 µM
C=CC(=O)Nc1cc(Nc2ncc(C(=O)Nc3cc(NC(=O)c4cccc(OC)c4)ccc3C)c(NC)n2)ccc1C	6 µM	> 10 µM
C=CC(=O)Nc1cc(Nc2ncc3c(n2)N(C)C(=O)N(c2cc(NC(=O)[C@H]4CC[C@H](CCC)CC4)ccc2C)C3)ccc1C	0.64 µM	7.4 µM
C=CC(=O)Nc1cc(Nc2ncc3c(n2)N(C)C(=O)N(c2cc(NC(=O)c4cccc(C(F)(F)F)c4)ccc2C)C3)ccc1C		0.74 µM
C=CC(=O)Nc1cc(Nc2ncc(C(=O)Nc3cc(NC(=O)c4ccc5c(c4)OCCO5)ccc3C)c(NC)n2)ccc1C	0.155 µM	> 10 µM
C=CC(=O)Nc1cc(Nc2ncc3c(n2)N(C)C(=O)N(c2cc(NC(=O)[C@H]4CC[C@H](CCCC)CC4)ccc2C)C3)ccc1C	2.49 µM	5.08 µM
Cc1ccc(Nc2ncc3c(n2)N(C)C(=O)N(c2cc(NC(=O)c4cccc(C(F)(F)F)c4)ccc2C)C3)cn1		0.12 µM
C=CC(=O)Nc1cc(Nc2ncc3c(n2)N(C)C(=O)N(c2cc(NC(=O)c4ccc5c(c4)CCCC5)ccc2C)C3)ccc1C		> 10 µM
C=CC(=O)Nc1cc(Nc2ncc(C(=O)Nc3cc(NC(=O)c4ccc(OC)c(OC)c4)ccc3C)c(NC)n2)ccc1C	1 µM	> 10 µM
C=CC(=O)Nc1cc(Nc2ncc3c(n2)N(C)C(=O)N(c2cc(NC(=O)[C@@H](N)Cc4ccccc4)ccc2C)C3)ccc1C		> 10 µM
C=CC(=O)Nc1cc(Nc2ncc3c(n2)N(C)C(=O)N(c2cc(NC(=O)[C@H]4CC[C@H](C(C)C)CC4)ccc2C)C3)ccc1C	5.28 µM	> 10 µM
C=CC(=O)Nc1cc(Nc2ncc3c(n2)N(C)C(=O)N(c2cc(NC(=O)c4cc(C(F)(F)F)cc(C(F)(F)F)c4)ccc2C)C3)ccc1C	0.78 µM	> 10 µM
C=CC(=O)Nc1cc(Nc2ncc(C(=O)Nc3cc(NC(=O)c4ccc5c(c4)OCO5)ccc3C)c(NC)n2)ccc1C	1.08 µM	> 10 µM
C=CC(=O)Nc1cc(Nc2ncc3c(n2)N(C)C(=O)N(c2cc(NC(=O)c4ccc5c(c4)OCCO5)ccc2C)C3)ccc1C	> 10 µM	> 10 µM
C=CC(=O)Nc1cc(Nc2ncc(C(=O)Nc3cc(C(=O)Nc4cccc(C(F)(F)F)c4)ccc3C)c(NC)n2)ccc1C	0.008 µM	4.9 µM
C=CC(=O)Nc1cc(Nc2ncc(C(=O)Nc3cc(NC(=O)c4cc(OC)cc(OC)c4)ccc3C)c(NC)n2)ccc1C	0.119 µM	> 10 µM
C=CC(=O)Nc1cc(Nc2ncc(C(=O)Nc3cc(NC(=O)c4cc(C)ccc4F)ccc3C)c(NC)n2)ccc1C	0.044 µM	> 10 µM
